Source: ChEMBL document CHEMBL4229483, “Synthesis and evaluation of an orally available "Y"-shaped biaryl peroxisome proliferator-activated receptor δ agonist” (Bioorg Med Chem, 2018)

target: T1, Peroxisome proliferator-activated receptor delta (Homo sapiens, UniProt Q03181); assay: Transactivation of human PPARdelta expressed in monkey CV-1 cells coexpressing TK-PPRE-Luc after 24 hrs by luciferase reporter gene assay; format: cell-based
T1 sequence (Q03181 whole entry): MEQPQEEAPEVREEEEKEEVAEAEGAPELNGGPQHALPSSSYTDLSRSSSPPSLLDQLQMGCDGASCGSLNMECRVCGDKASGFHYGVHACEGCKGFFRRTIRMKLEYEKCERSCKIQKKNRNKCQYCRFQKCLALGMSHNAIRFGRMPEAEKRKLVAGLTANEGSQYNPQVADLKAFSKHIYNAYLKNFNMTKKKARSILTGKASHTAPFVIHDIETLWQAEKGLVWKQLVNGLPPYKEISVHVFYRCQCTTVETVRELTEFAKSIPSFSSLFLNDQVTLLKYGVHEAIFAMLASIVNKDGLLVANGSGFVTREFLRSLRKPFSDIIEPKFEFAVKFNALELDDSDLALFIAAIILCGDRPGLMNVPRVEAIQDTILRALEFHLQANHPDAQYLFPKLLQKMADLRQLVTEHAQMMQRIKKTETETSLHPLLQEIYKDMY
In short: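 Agonist activity tested in transiently transfected CV-1 cells by reporter assay. EC50 is the molar concentration giving 50% of the maximal reporter activity.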

| SMILES | EC50 [µM] |
| --- | --- |
| Cc1cc(SC(Cc2ccccc2)c2ccc(-c3ccc(F)cc3)cc2)ccc1OCC(=O)O (stereo not drawn) | 0.007 |
| Cc1cc(SC(Cc2cc(F)c(F)c(F)c2)c2ccc(-c3cccc(C(F)(F)F)c3)cc2)ccc1OCC(=O)O (stereo not drawn) | 0.012 |
| Cc1cc(SC(Cc2cc(F)ccc2F)c2ccc(-c3cc(F)c(F)c(F)c3)cc2)ccc1OCC(=O)O (stereo not drawn) | 0.0063 |
| Cc1cc(SC(Cc2cc(Cl)ccc2F)c2ccc(-c3ccccc3)cc2)ccc1OCC(=O)O (stereo not drawn) | 0.026 |
| Cc1cc(SC(Cc2cc(C(F)(F)F)ccc2F)c2ccc(-c3cccc(C(F)(F)F)c3)cc2)ccc1OCC(=O)O (stereo not drawn) | 0.0058 |
| Cc1cc(SC(Cc2cc(Cl)ccc2F)c2ccc(-c3cccc(C(F)(F)F)c3)cc2)ccc1OCC(=O)O (stereo not drawn) | 0.0053 |
| Cc1cc(SC(Cc2cc(F)c(F)c(F)c2)c2ccc(-c3ccc(F)cc3)cc2)ccc1OCC(=O)O (stereo not drawn) | 0.065 |
| Cc1cc(SC(Cc2cc(F)ccc2F)c2ccc(-c3cccc(C(F)(F)F)c3)cc2)ccc1OCC(=O)O (stereo not drawn) | 0.0091 |
| Cc1cc(SC(Cc2cc(C(F)(F)F)ccc2F)c2ccc(-c3ccccc3)cc2)ccc1OCC(=O)O (stereo not drawn) | 0.01 |
| Cc1cc(SC(Cc2cc(F)c(F)c(F)c2)c2ccc(-c3ccc(C(F)(F)F)cc3)nc2)ccc1OCC(=O)O (stereo not drawn) | 0.056 |
| Cc1cc(SC(Cc2ccccc2)c2ccc(-c3cccc(C(F)(F)F)c3)cc2)ccc1OCC(=O)O (stereo not drawn) | 0.018 |

target: T2, Peroxisome proliferator-activated receptor gamma (Homo sapiens, UniProt P37231); assay: Transactivation of human PPARgamma expressed in monkey CV-1 cells coexpressing TK-PPRE-Luc after 24 hrs by luciferase reporter gene assay; format: cell-based
T2 sequence (P37231 whole entry): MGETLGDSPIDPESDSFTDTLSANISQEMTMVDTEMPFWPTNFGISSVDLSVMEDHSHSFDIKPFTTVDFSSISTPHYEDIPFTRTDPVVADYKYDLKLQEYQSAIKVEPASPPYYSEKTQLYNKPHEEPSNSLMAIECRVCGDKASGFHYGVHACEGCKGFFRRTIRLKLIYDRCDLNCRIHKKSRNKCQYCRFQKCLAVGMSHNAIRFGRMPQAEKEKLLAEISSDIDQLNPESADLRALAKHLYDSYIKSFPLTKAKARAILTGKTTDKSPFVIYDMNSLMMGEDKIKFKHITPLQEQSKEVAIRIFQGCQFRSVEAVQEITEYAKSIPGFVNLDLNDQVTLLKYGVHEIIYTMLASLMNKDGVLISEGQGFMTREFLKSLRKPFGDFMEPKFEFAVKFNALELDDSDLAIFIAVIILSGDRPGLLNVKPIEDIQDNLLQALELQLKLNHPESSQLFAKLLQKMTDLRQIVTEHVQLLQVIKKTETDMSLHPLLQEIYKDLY

| SMILES | EC50 [µM] |
| --- | --- |
| Cc1cc(SC(Cc2ccccc2)c2ccc(-c3ccc(F)cc3)cc2)ccc1OCC(=O)O (stereo not drawn) | > 10 |
| Cc1cc(SC(Cc2cc(F)c(F)c(F)c2)c2ccc(-c3cccc(C(F)(F)F)c3)cc2)ccc1OCC(=O)O (stereo not drawn) | > 10 |
| Cc1cc(SC(Cc2cc(F)ccc2F)c2ccc(-c3cc(F)c(F)c(F)c3)cc2)ccc1OCC(=O)O (stereo not drawn) | > 10 |
| Cc1cc(SC(Cc2cc(Cl)ccc2F)c2ccc(-c3ccccc3)cc2)ccc1OCC(=O)O (stereo not drawn) | > 10 |
| Cc1cc(SC(Cc2cc(C(F)(F)F)ccc2F)c2ccc(-c3cccc(C(F)(F)F)c3)cc2)ccc1OCC(=O)O (stereo not drawn) | > 10 |
| Cc1cc(SC(Cc2cc(Cl)ccc2F)c2ccc(-c3cccc(C(F)(F)F)c3)cc2)ccc1OCC(=O)O (stereo not drawn) | > 10 |
| Cc1cc(SC(Cc2cc(F)c(F)c(F)c2)c2ccc(-c3ccc(F)cc3)cc2)ccc1OCC(=O)O (stereo not drawn) | > 10 |
| Cc1cc(SC(Cc2cc(F)ccc2F)c2ccc(-c3cccc(C(F)(F)F)c3)cc2)ccc1OCC(=O)O (stereo not drawn) | > 10 |
| Cc1cc(SC(Cc2cc(C(F)(F)F)ccc2F)c2ccc(-c3ccccc3)cc2)ccc1OCC(=O)O (stereo not drawn) | > 10 |
| Cc1cc(SC(Cc2cc(F)c(F)c(F)c2)c2ccc(-c3ccc(C(F)(F)F)cc3)nc2)ccc1OCC(=O)O (stereo not drawn) | > 10 |
| Cc1cc(SC(Cc2ccccc2)c2ccc(-c3cccc(C(F)(F)F)c3)cc2)ccc1OCC(=O)O (stereo not drawn) | > 10 |

target: T3, Peroxisome proliferator-activated receptor alpha (Homo sapiens, UniProt Q07869); assay: Transactivation of human PPARalpha expressed in monkey CV-1 cells coexpressing TK-PPRE-Luc after 24 hrs by luciferase reporter gene assay; format: cell-based
T3 sequence (Q07869 whole entry): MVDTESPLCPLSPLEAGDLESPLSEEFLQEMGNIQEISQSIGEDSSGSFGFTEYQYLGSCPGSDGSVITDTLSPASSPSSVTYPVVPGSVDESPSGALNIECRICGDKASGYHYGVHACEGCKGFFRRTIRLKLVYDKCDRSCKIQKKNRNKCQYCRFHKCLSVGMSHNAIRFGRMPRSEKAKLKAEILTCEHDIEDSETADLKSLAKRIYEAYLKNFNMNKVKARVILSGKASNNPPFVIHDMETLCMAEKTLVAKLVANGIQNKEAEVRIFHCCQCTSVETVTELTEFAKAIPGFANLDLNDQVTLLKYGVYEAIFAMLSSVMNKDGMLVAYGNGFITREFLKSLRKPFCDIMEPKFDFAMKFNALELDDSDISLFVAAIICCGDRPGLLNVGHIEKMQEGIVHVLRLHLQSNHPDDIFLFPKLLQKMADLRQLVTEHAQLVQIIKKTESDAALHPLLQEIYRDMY

| SMILES | EC50 [µM] |
| --- | --- |
| Cc1cc(SC(Cc2ccccc2)c2ccc(-c3ccc(F)cc3)cc2)ccc1OCC(=O)O (stereo not drawn) | > 10 |
| Cc1cc(SC(Cc2cc(F)c(F)c(F)c2)c2ccc(-c3cccc(C(F)(F)F)c3)cc2)ccc1OCC(=O)O (stereo not drawn) | > 10 |
| Cc1cc(SC(Cc2cc(F)ccc2F)c2ccc(-c3cc(F)c(F)c(F)c3)cc2)ccc1OCC(=O)O (stereo not drawn) | > 10 |
| Cc1cc(SC(Cc2cc(Cl)ccc2F)c2ccc(-c3ccccc3)cc2)ccc1OCC(=O)O (stereo not drawn) | > 10 |
| Cc1cc(SC(Cc2cc(C(F)(F)F)ccc2F)c2ccc(-c3cccc(C(F)(F)F)c3)cc2)ccc1OCC(=O)O (stereo not drawn) | > 10 |
| Cc1cc(SC(Cc2cc(Cl)ccc2F)c2ccc(-c3cccc(C(F)(F)F)c3)cc2)ccc1OCC(=O)O (stereo not drawn) | > 10 |
| Cc1cc(SC(Cc2cc(F)c(F)c(F)c2)c2ccc(-c3ccc(F)cc3)cc2)ccc1OCC(=O)O (stereo not drawn) | > 10 |
| Cc1cc(SC(Cc2cc(F)ccc2F)c2ccc(-c3cccc(C(F)(F)F)c3)cc2)ccc1OCC(=O)O (stereo not drawn) | > 10 |
| Cc1cc(SC(Cc2cc(C(F)(F)F)ccc2F)c2ccc(-c3ccccc3)cc2)ccc1OCC(=O)O (stereo not drawn) | > 10 |
| Cc1cc(SC(Cc2cc(F)c(F)c(F)c2)c2ccc(-c3ccc(C(F)(F)F)cc3)nc2)ccc1OCC(=O)O (stereo not drawn) | > 10 |
| Cc1cc(SC(Cc2ccccc2)c2ccc(-c3cccc(C(F)(F)F)c3)cc2)ccc1OCC(=O)O (stereo not drawn) | > 10 |
